pIC50: −log10 of the molar value. Read-outs that look alike come from different tables or passages of the source.
Legend:
BJ = assay: MTS cytotoxicity assay, 72 h, BJ fibroblasts; type: cell-based, human; conditions: Homo sapiens, BJ, read-out: IC50 BJ
Procedure, shortened: (§1)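 Human lines were kept at 37 °C, 5% CO2 in recommended medium plus 10% FCS, penicillin–streptomycin, 2 mM glutamine, 1 mM bicarbonate, 1 mM pyruvate and 20 mM HEPES, and were mycoplasma-tested biweekly. Cells were exposed to test compound for 72 h on a robotic screening platform, then read by MTS. DMSO-treated cells were the negative control. IC50 came from dose–response curves, mean of ≥6 replicates.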

HCT116-p53 = assay: MTS cytotoxicity assay, 72 h, HCT116-p53; type: cell-based, human; conditions: Homo sapiens, read-out: IC50 HCT116-p53
Procedure, shortened: as §1

CCRF-CEM = assay: MTS cytotoxicity assay, 72 h, CCRF-CEM; type: cell-based, human; conditions: Homo sapiens, CCRF-CEM, read-out: IC50 CCRF-CEM
Procedure, shortened: as §1

[1] = system: panel of human cell lines; assay: MTS cytotoxicity assay, statements over groups of cell lines of the panel; type: cell-based; conditions: Homo sapiens
Procedure, shortened: as §1

MRC-5 = assay: MTS cytotoxicity assay, 72 h, MRC-5 fibroblasts; type: cell-based, human; conditions: Homo sapiens, MRC5, 72 h, read-out: IC50 MRC-5
Procedure, shortened: as §1

A549 = assay: MTS cytotoxicity assay, 72 h, A549; type: cell-based, human; conditions: Homo sapiens, A549, 72 h, read-out: IC50 A549
Procedure, shortened: as §1

K562 = assay: MTS cytotoxicity assay, 72 h, K562; type: cell-based, human; conditions: Homo sapiens, K562, 72 h, read-out: IC50 K562
Procedure, shortened: as §1

HCT116 = assay: MTS cytotoxicity assay, 72 h, HCT116; type: cell-based, human; conditions: Homo sapiens, HCT-116, 72 h, read-out: IC50 HCT116
Procedure, shortened: as §1

U2OS = assay: MTS cytotoxicity assay, 72 h, U2OS; type: cell-based, human; conditions: Homo sapiens, U2OS, read-out: IC50 U2OS
Procedure, shortened: as §1

RAMOS = assay: MTS cytotoxicity assay, 72 h, RAMOS; type: cell-based, human; conditions: Homo sapiens, Ramos, read-out: IC50 RAMOS
Procedure, shortened: as §1

Jurkat = assay: MTS cytotoxicity assay, 72 h, Jurkat; type: cell-based, human; conditions: Homo sapiens, Jurkat, read-out: IC50 Jurkat
Procedure, shortened: as §1

[2] = 72 h, read-out: IC50 across all tested cell lines
[3] = read-out: IC50 across multiple cancer lines

SMILES | pIC50 (BJ) | pIC50 (HCT116-p53) | pIC50 (CCRF-CEM) | pIC50 [1, 2] | pIC50 (MRC-5) | pIC50 (A549) | pIC50 (K562) | pIC50 (HCT116) | pIC50 (U2OS) | pIC50 (RAMOS) | pIC50 (Jurkat) | pIC50 [1, 3]
O=C(Nc1ccccc1)C1CN(c2cc(-c3ccncc3)n[nH]c2=O)C1 [Compound 7, 1-(3-oxo-6-(pyridin-4-yl)-2,3-dihydropyridazin-4-yl)-N-phenylazetidine-3-carboxamide] | < 4.30 | < 4.30 | < 4.30 | < 4.30 | < 4.30 | < 4.30 | < 4.30 | < 4.30 | < 4.30 | < 4.30 | < 4.30 | 
O=C(Nc1ccccc1)C1CN(c2cc(-c3ccccc3)n[nH]c2=O)C1 [Compound 8, 1-(3-oxo-6-phenyl-2,3-dihydropyridazin-4-yl)-N-phenylazetidine-3-carboxamide] | < 4.30 | < 4.30 | < 4.30 | < 4.30 | < 4.30 | < 4.30 | < 4.30 | < 4.30 | < 4.30 | < 4.30 | < 4.30 | 
COc1ccc(-c2cc(N3CC(C(=O)Nc4ccccc4)C3)c(=O)[nH]n2)cc1 [Compound 10, 1-(6-(4-methoxyphenyl)-3-oxo-2,3-dihydropyridazin-4-yl)-N-phenylazetidine-3-carboxamide] | < 4.30 | < 4.30 | 4.68 |  | < 4.30 | < 4.30 | < 4.30 | < 4.30 | < 4.30 | 4.96 | 4.39 | 
O=C(Nc1ccccc1)C1CN(c2cc(-c3ccc(Cl)cc3)n[nH]c2=O)C1 [Compound 11, 1-(6-(4-chlorophenyl)-3-oxo-2,3-dihydropyridazin-4-yl)-N-phenylazetidine-3-carboxamide] | 4.47 | 4.42 | 4.64 |  | 4.59 | 4.49 | < 4.30 | 4.41 | 4.57 | 4.98 | 4.48 | 4.43 to 4.74
O=C(Nc1ccccc1)C1CN(c2cc(-c3ccc(F)cc3F)n[nH]c2=O)C1 [Compound 12, 1-(6-(2,4-difluorophenyl)-3-oxo-2,3-dihydropyridazin-4-yl)-N-phenylazetidine-3-carboxamide] | 4.54 | 4.48 | 4.74 |  | 4.78 | 4.44 | 4.50 | 4.43 | 4.79 | 4.77 | 4.47 | 4.43 to 4.74
O=C(NCc1ccco1)C1CN(c2cc(-c3ccncc3)n[nH]c2=O)C1 [Compound 17, N-(furan-2-ylmethyl)-1-(3-oxo-6-(pyridin-4-yl)-2,3-dihydropyridazin-4-yl)azetidine-3-carboxamide] | < 4.30 | < 4.30 | < 4.30 | < 4.30 | < 4.30 | < 4.30 | < 4.30 | < 4.30 | < 4.30 | < 4.30 | < 4.30 | 
O=C(NCc1ccco1)C1CN(c2cc(-c3ccccc3)n[nH]c2=O)C1 [Compound 18, N-(furan-2-ylmethyl)-1-(3-oxo-6-phenyl-2,3-dihydropyridazin-4-yl)azetidine-3-carboxamide] | < 4.30 | < 4.30 | 4.52 |  | < 4.30 | < 4.30 | 4.52 | < 4.30 | < 4.30 | 4.39 | 4.72 | 
O=C(NCc1ccco1)C1CN(c2cc(-c3cccc(F)c3)n[nH]c2=O)C1 [Compound 19, 1-(6-(3-fluorophenyl)-3-oxo-2,3-dihydropyridazin-4-yl)-N-(furan-2-ylmethyl)azetidine-3-carboxamide] | < 4.30 | < 4.30 | < 4.30 |  | < 4.30 | < 4.30 | < 4.30 | < 4.30 | < 4.30 | 4.79 | 4.60 | 
COc1ccc(-c2cc(N3CC(C(=O)NCc4ccco4)C3)c(=O)[nH]n2)cc1 [Compound 20, N-(furan-2-ylmethyl)-1-(6-(4-methoxyphenyl)-3-oxo-2,3-dihydropyridazin-4-yl)azetidine-3-carboxamide] | < 4.30 | < 4.30 | < 4.30 |  | < 4.30 | < 4.30 | 4.41 | < 4.30 | < 4.30 | 4.71 | 4.61 | 
O=C(NCc1ccco1)C1CN(c2cc(-c3ccc(Cl)cc3)n[nH]c2=O)C1 [Compound 21, 1-(6-(4-chlorophenyl)-3-oxo-2,3-dihydropyridazin-4-yl)-N-(furan-2-ylmethyl)azetidine-3-carboxamide] | < 4.30 | < 4.30 | < 4.30 |  | < 4.30 | < 4.30 | < 4.30 | < 4.30 | < 4.30 | 4.43 | 4.52 | 
COC(=O)c1cncc(-c2cc(N3CC(C(=O)NCc4ccco4)C3)c(=O)[nH]n2)c1 [Compound 23, methyl 5-(5-(3-((furan-2-ylmethyl)carbamoyl)azetidin-1-yl)-6-oxo-1,6-dihydropyridazin-3-yl)nicotinate] | < 4.30 | 4.90 | 5.29 |  | < 4.30 | 4.38 | 5.13 | 5.05 | 4.77 | 5.26 | 5.29 | 
O=C(C1CN(c2cc(-c3ccncc3)n[nH]c2=O)C1)N1CCN(c2ccccc2)CC1 [Compound 28, 4-(3-(4-phenylpiperazine-1-carbonyl)azetidin-1-yl)-6-(pyridin-4-yl)pyridazin-3(2H)-one] | < 4.30 | < 4.30 | < 4.30 |  | < 4.30 | < 4.30 | < 4.30 | < 4.30 | < 4.30 | < 4.30 | < 4.30 | 
O=C(C1CN(c2cc(-c3ccccc3)n[nH]c2=O)C1)N1CCN(c2ccccc2)CC1 [Compound 29, 6-phenyl-4-(3-(4-phenylpiperazine-1-carbonyl)azetidin-1-yl)pyridazin-3(2H)-one] | < 4.30 | < 4.30 | < 4.30 |  | < 4.30 | < 4.30 | < 4.30 | < 4.30 | < 4.30 | < 4.30 | < 4.30 | 
O=C(NCC(F)(F)F)C1CN(c2cc(-c3ccncc3)n[nH]c2=O)C1 [Compound 34, 1-(3-oxo-6-(pyridin-4-yl)-2,3-dihydropyridazin-4-yl)-N-(2,2,2-trifluoroethyl)azetidine-3-carboxamide] | < 4.30 | < 4.30 | < 4.30 | < 4.30 | < 4.30 | < 4.30 | < 4.30 | < 4.30 | < 4.30 | < 4.30 | < 4.30 | 
O=C(NCC(F)(F)F)C1CN(c2cc(-c3ccccc3)n[nH]c2=O)C1 [Compound 35, 1-(3-oxo-6-phenyl-2,3-dihydropyridazin-4-yl)-N-(2,2,2-trifluoroethyl)azetidine-3-carboxamide] | < 4.30 | < 4.30 | < 4.30 | < 4.30 | < 4.30 | < 4.30 | < 4.30 | < 4.30 | < 4.30 | < 4.30 | < 4.30 | 
O=C(NCC(F)(F)F)C1CN(c2cc(-c3cccc(F)c3)n[nH]c2=O)C1 [Compound 36, 1-(6-(3-fluorophenyl)-3-oxo-2,3-dihydropyridazin-4-yl)-N-(2,2,2-trifluoroethyl)azetidine-3-carboxamide] | < 4.30 | < 4.30 | < 4.30 | < 4.30 | < 4.30 | < 4.30 | < 4.30 | < 4.30 | < 4.30 | < 4.30 | < 4.30 | 
COc1ccc(-c2cc(N3CC(C(=O)NCC(F)(F)F)C3)c(=O)[nH]n2)cc1 [Compound 37, 1-(6-(4-methoxyphenyl)-3-oxo-2,3-dihydropyridazin-4-yl)-N-(2,2,2-trifluoroethyl)azetidine-3-carboxamide] | < 4.30 | < 4.30 | < 4.30 | < 4.30 | < 4.30 | < 4.30 | < 4.30 | < 4.30 | < 4.30 | < 4.30 | < 4.30 | 
O=C(c1ccncc1)C1CN(c2cc(-c3ccncc3)n[nH]c2=O)C1 [Compound 46, 4-(3-isonicotinoylazetidin-1-yl)-6-(pyridin-4-yl)pyridazin-3(2H)-one] | < 4.30 | < 4.30 | 4.54 |  | < 4.30 | < 4.30 | < 4.30 | < 4.30 | < 4.30 | < 4.30 | 4.44 | 
